# PTK2B oligo ant: antagonists of human Pyk2 oligomerization. Q293 cells, Pyk2 FERM NanoBiT luminescence; active compounds read low. z-score (the deposit names both 25 µM and 10 µM). 99,000 compounds, 0.83% hits;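 active = Z-score of -3 or lower, scaled per plate to the spread of control and sample wells; inactive = z-score above -3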;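 also: negative z-score means lost luminescence so less FERM oligomerization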
# Rev-RRE block: inhibitors of HIV-1 Rev-RRE RNA interaction; Rev peptide-RRE RNA binding, FRET; inhibition, % at 8 µM; 97,000 compounds, 0.79% hits; AID 704;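 active = inhibition above the screen-wide mean plus 3 SD, cut at about 35% in these data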;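 also: 0% = median DMSO wells and 100% = median Neomycin B control wells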
#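 Test system: labelled RRE RNA duplex and labelled Rev peptide. Times: 5 min compound–RNA preincubation, then 15 min with peptide, 25 °C. Doses: single-dose 8 µM. Measured by: FRET, excitation 480 nm, emission 540 nm donor and 671 nm acceptor. Measure: % inhibition of FRET ratio versus controls.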
# FAK blocker: FAK (human) kinase inhibition. inhibition, %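 (tested at 7 µM)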. 97,000 compounds, 0.84% hits. Q05397. biochemical FAK kinase activity assay; in the data active = inhibition above about 19%;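 also: 0% = DMSO and 100% = reference compound high control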
# PLK1 PBD inh: inhibitors of human Plk1 polo box domain binding; P53350; Plk1 PBD phosphopeptide binding, fluorescence polarization; inhibition, %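 (tested at about 20 µM)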; 97,000 compounds, 0.13% hits; in the data active = inhibition above about 34%, passing the limit was not always enough
# Cav3 T inh: inhibitors of human Cav3.2 T-type calcium channel; AID 449739; O95180; Cav3.2-expressing cells, Fluo-4 calcium fluorescence FDSS; active compounds read low; B-score at 10 µM; 100,000 compounds, 4% hits;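 active = single-dose well whose peak fluorescence ratio is a statistical outlier from its plate by either plate-standardised score or position-corrected B-score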
# PLK1 kinase inh: PLK1 (human) kinase inhibition. 97,000 compounds, 0.53% hits. P53350. inhibition, % at 10 µM. recombinant PLK1 kinase, TR-FRET peptide phosphorylation;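 active = inhibition of 50% or more in the single-concentration screen; inactive = inhibition below 50%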;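 also: 0% = DMSO max control and 100% = H-89 dihydrochloride min control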
# An asterisk follows results filed as active; . = not tested or not shown; [ ] = another dose, or the depositor's remark. Rows were chosen to be rich in hits. Some 5.8% of all compounds tested hit in one or more screens of this group.
SMILES,PTK2B oligo ant,Rev-RRE block,FAK blocker,PLK1 PBD inh,Cav3 T inh,PLK1 kinase inh
CCOC(=O)Cc1c(C)nc2c(-c3cccc(Br)c3)c[nH]n2c1=O,0.84,.,.,.,-5.8*,.
CC(=Nc1ccc(C)cc1)c1sc2ccccc2c1O,-0.36,44*,2,-59,-0.89,-6
OCCSc1nncn1/N=C/c1c[nH]c2ccccc12,1.8,2,0,-29,1.6,4
COc1cccc(C(=O)Nc2cccc(C(=O)NC3=NN(c4c(Cl)cc(Cl)cc4Cl)C(=O)C3)c2)c1,-1.4,3,13,26,2.4,-7
CN(CCOc1ccc(Cl)cc1)c1ccc(S(=O)(=O)N2CCCCC2)cn1,-0.98,12,-1,-29,-6.4*,-9
COc1ccc(C(=O)N(Cc2ccco2)Cc2cccs2)c(O)c1,-0.41,0,2,-13,-4.8*,-4
C/C(=N\OCC(=O)N/N=C/c1ccccc1O)c1cccs1,-0.03,10,-1,-16,-4.3*,1
O=C(c1ccc2c(c1)OCCO2)C1CCN(C(=O)c2ccc(F)c(F)c2)CC1,-0.91,6,-4,-19,-3.9*,9
COc1ccc2c(c1)N(C(=O)CSc1n[nH]c(C)n1)C(C)(C)C=C2C,0.44,4,2,7,-1.1,-7
Fc1ccc(CSc2nnc(Cc3sc(-c4ccccc4)nc3-c3ccccc3)o2)cc1,-0.63,13,-1,-8,0.67,21
O=C(OC(C(=O)NCc1ccc2c(c1)OCO2)c1ccc(Cl)cc1)c1ccco1 (stereo unspecified),-0.4,.,.,.,-3.7,.
CC(C)CN(CC(C)C)S(=O)(=O)N1CCC(C(=O)NCc2cccs2)CC1,0.15,6,0,-16,-3.7*,-2
CCOC(=O)c1c(C)[nH]c(C(=O)COC(=O)CSCC(=O)N(CC)CC)c1C,0.11,0,2,3,0.3,-8
CCCC(CCC)C(=O)Nc1cccc(C(=O)O)c1,1.1,4,1,7,0.14,-11
Cc1ccc(Nc2nc3c(c(=O)[nH]2)CCCC3)cc1,-0.02,15,0,6,-0.42,-11
Cc1ccc(S(=O)(=O)C(C#N)c2nc3ccccc3nc2N2CCC(C)CC2)cc1 (stereo unspecified),0.45,.,.,.,-0.23,.
Cc1ccc(C(=O)NC(O)C(Cl)Cl)cc1 (stereo unspecified),0.01,.,.,.,.,.
C=CCOc1ccc2ccccc2c1/C=N/O,1.1,10,1,14,-1.5*,-11
CCCCCCCC(=O)NNC(=O)CC(=O)Nc1ccccc1C(=O)O,0.58,.,.,.,.,.
COc1ccc(S(=O)(=O)Nc2ccc(S(=O)(=O)Nc3ccc(F)cc3)cc2)cc1C,-1.1,16,0,0,-6.8*,-7
COc1ccc(-c2cn3nc4c(nc3n2)CCCC4)cc1,-0.35,98*[fluorescence artefact?],4,-5,.,14
Cc1cc2n(n1)C(c1ccccc1)CC(c1ccc(Br)cc1)=N2 (stereo unspecified),-1.4,.,.,.,.,.
CCCCCCCCn1c(N2CCN(c3cccc(Cl)c3)CC2)nc2c1c(=O)[nH]c(=O)n2C,-0.02,11,-1,-15,-2,-6
CCOc1ccc(N2C(=O)CC(N3CCN(c4ccc(C(=O)c5ccncc5)cc4)CC3)C2=O)cc1 (stereo unspecified),0.96,4,2,-17,0.23,-3
CN1CCN(C(=O)C2=C[C@H](c3csc4ccccc34)C[C@H](OCCCCO)O2)CC1,.,.,.,.,-0.2,.
CC(=O)NCc1nc2ccccc2n1Cc1ccccc1C,.,4,-6,-18,0.61,-1
COc1cccc(OC)c1-c1nn2c(-c3ccccc3Cl)nnc2s1,-3*,6,-3,-15,-3.2,-10
COc1ccccc1-c1nnc2sc(COc3ccc(Cl)cc3)nn12,-0.56,12,-1,-11,-2.8*,-12
O=C(CSc1nc(C2CC2)nc2ccccc12)N1c2ccccc2Sc2ccc(C(F)(F)F)cc21,-0.69,10,8,-10,-1.8,-11
O=c1c(/C=C(\O)c2ccc(F)cc2)nc2ccccc2n1-c1ccccc1,0.3,127*[fluorescence artefact?],1,15,.,-8

# From PubChem
